Reference: ChEMBL document CHEMBL1125346, “Guanidinophenyl-substituted enol lactones as selective, mechanism-based inhibitors of trypsin-like serine proteases” (J Med Chem, 1992)

Key:
[1] = molecular target: T1, Serine protease 1 (Bos taurus) (UniProt P00760); assay: Acylation rate constant against trypsin
T1 sequence (whole entry): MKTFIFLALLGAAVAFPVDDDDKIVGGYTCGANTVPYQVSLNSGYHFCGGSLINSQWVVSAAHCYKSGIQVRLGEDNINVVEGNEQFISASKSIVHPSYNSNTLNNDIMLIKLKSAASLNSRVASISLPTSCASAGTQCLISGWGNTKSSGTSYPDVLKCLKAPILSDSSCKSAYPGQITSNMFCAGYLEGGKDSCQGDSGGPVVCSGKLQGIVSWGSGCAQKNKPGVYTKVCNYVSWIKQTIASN
Procedure, shortened: (§1)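 Competitive substrate assay: lactone (DMSO, final 10% v/v) and chromogenic substrate combined in buffer, enzyme added, absorbance followed to steady state. Turnover-corrected semilog plot gives kobs; I0 vs I0/kobs replot (eq 6) with separately determined Km yields Ki and ka. Where no burst was seen, Ki was estimated from Km(app) replots using 15-s initial velocities. Buffers and substrates as in incubation assay.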

[2] = molecular target: Chymotrypsinogen A (Bos taurus) (UniProt P00766); assay: Time for which maximum percent inhibition persists was determined against alpha-chymotrypsin (17 nM); format: functional
Procedure, shortened: (§2)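 Enzyme incubated with excess lactone added from DMSO stock (final 10% DMSO); aliquots over 2 h diluted into substrate: chymotrypsin Suc-AAPF-pNA 315 µM, pH 7.2, 410 nm; t-PA Spectrozyme t-PA 0.2 mM, Tris-imidazole pH 8.4, 405 nm; HNE MeO-Suc-AAPV-pNA 150 µM, pH 7.4, 410 nm; plasmin Ts-GPK-pNA 157.4 µM, pH 7.8, 404 nm; thrombin Ts-GPR-pNA 75 µM, pH 8.0, 408 nm; trypsin Z-VGR-pNA 155 µM, pH 7.2, 404 nm. Activity given relative to a no-lactone control. Some runs used a 10-min substrate-free delay after dilution. ∞ means no recovery over 2 h.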

[3] = molecular target: Prothrombin (Homo sapiens) (UniProt P00734); assay: Time to reach maximum percent inhibition by the compound was determined against thrombin (1.93 nM); format: functional
Procedure, shortened: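 Thrombin was incubated with excess lactone (DMSO, 10% final). Aliquots over 2 h were diluted into Ts-Gly-Pro-Arg-pNA (75 μM) in 0.05 M phosphate, 0.01 M EDTA, 10 g/L PEG 8000, 10 mg/L aprotinin, pH 8.0, and read at 408 nm against a no-lactone control. Time to maximal inhibition was recorded.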

[4] = molecular target: T1, Serine protease 1 (Bos taurus); assay: Time for which maximum percent inhibition persists was determined against trypsin (14.6 nM); format: functional
Procedure, shortened: (§3)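 Trypsin was incubated with excess lactone added from DMSO stock (10% final DMSO). Aliquots taken over 2 h were diluted into Z-Val-Gly-Arg-pNA (155 μM) in 0.2 M phosphate, pH 7.2, and read at 404 nm. Activity came from the absorbance slope versus a no-lactone control. Reported are minutes to maximal inhibition and minutes it persisted; ∞ means no recovery within 2 h.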

[5] = molecular target: T2, Urokinase-type plasminogen activator (Homo sapiens, UniProt P00749)
[6] = molecular target: Chymotrypsinogen A (Bos taurus) (UniProt P00766); assay: Maximum percent inhibition by the compound was determined against Chymotrypsinogen (17 nM); procedure, shortened: as §2
[7] = molecular target: T3, Neutrophil elastase (Homo sapiens) (UniProt P08246); assay: Time for which maximum percent inhibition persists was determined against human neutrophil elastase (HNE); format: functional; procedure, shortened: as §2
T3 sequence (whole entry): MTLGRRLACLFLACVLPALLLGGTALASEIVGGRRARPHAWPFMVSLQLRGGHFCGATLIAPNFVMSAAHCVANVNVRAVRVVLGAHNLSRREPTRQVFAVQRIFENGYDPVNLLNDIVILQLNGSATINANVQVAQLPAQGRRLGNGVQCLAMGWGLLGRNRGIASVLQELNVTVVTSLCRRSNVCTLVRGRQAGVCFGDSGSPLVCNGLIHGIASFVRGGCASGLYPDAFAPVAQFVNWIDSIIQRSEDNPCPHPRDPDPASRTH

[8] = molecular target: Prothrombin (Homo sapiens) (UniProt P00734); assay: Maximum percent inhibition by the compound was determined against thrombin (1.93 nM); procedure, shortened: as §2
[9] = Ratio of initial inhibitor concentration to initial trypsin concentration
Procedure, shortened: (§4)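 Ratio I0/E0 of lactone to enzyme in the 2-h incubation assay; lactone added from DMSO stock to buffered enzyme (final 10% DMSO).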

[10] = molecular target: T1, Serine protease 1 (Bos taurus); assay: Maximum percent inhibition by the compound was determined against trypsin (14.6 nM); procedure, shortened: as §2
[11] = Ratio of initial inhibitor concentration to initial HNE concentration; procedure, shortened: as §4
[12] = molecular target: Tissue-type plasminogen activator (Homo sapiens) (UniProt P00750); assay: Time for which maximum percent inhibition persists was determined against Tissue plasminogen activator (19.4 nM); format: functional; procedure, shortened: as §2
[13] = molecular target: Plasminogen (Homo sapiens) (UniProt P00747); assay: Time for which maximum percent inhibition persists was determined against plasmin; format: functional; procedure, shortened: as §2
[14] = molecular target: T1, Serine protease 1 (Bos taurus); assay: Substrate binding constant against trypsin; procedure, shortened: as §1
[15] = Ratio of initial inhibitor concentration to initial Plasmin concentration; procedure, shortened: as §4
[16] = molecular target: T2, Urokinase-type plasminogen activator; remark: listed apart in the source
[17] = molecular target: Tissue-type plasminogen activator (Homo sapiens) (UniProt P00750); assay: Time to reach maximum percent inhibition by the compound was determined against Tissue plasminogen activator (19.4 nM); format: functional
Procedure, shortened: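 Tissue plasminogen activator was exposed to excess lactone (10% final DMSO). Over 2 h, aliquots were diluted into Spectrozyme t-PA (0.2 mM) in Tris-imidazole, I 0.3, pH 8.4. Hydrolysis at 405 nm gave residual activity relative to an enzyme-only control. The time (min) to reach maximal percent inhibition was recorded.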

[18] = Ratio of initial inhibitor concentration to initial thrombin concentration; procedure, shortened: as §4
[19] = molecular target: Plasminogen (Homo sapiens) (UniProt P00747); assay: Time to reach maximum percent inhibition by the compound was determined against plasmin(625 nM); format: functional
Procedure, shortened: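 Plasmin plus excess lactone (10% final DMSO) was sampled over 2 h into Ts-Gly-Pro-Lys-pNA (157.4 μM) in 0.05 M phosphate, pH 7.8. The slope at 404 nm, relative to an enzyme-only control, gave residual activity. Minutes needed to reach maximal inhibition were reported.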

[20] = Ratio of initial inhibitor concentration to initial urokinase concentration; procedure, shortened: as §4
[21] = Ratio of initial inhibitor concentration to initial Chymotrypsinogen concentration; procedure, shortened: as §4
[22] = molecular target: T1, Serine protease 1 (Bos taurus); assay: Time to reach maximum percent inhibition by the compound was determined against trypsin (14.6 nM); format: functional; procedure, shortened: as §3
[23] = molecular target: T2, Urokinase-type plasminogen activator; remark: listed apart in the source
[24] = molecular target: Plasminogen (Homo sapiens) (UniProt P00747); assay: Maximum percent inhibition by the compound was determined against plasmin(625 nM); procedure, shortened: as §2
[25] = Ratio of initial inhibitor concentration to initial t-PA concentration; procedure, shortened: as §4
[26] = molecular target: T1, Serine protease 1 (Bos taurus); assay: Second order rate constant against trypsin; procedure, shortened: as §1
[27] = molecular target: Prothrombin (Homo sapiens) (UniProt P00734); assay: Time for which maximum percent inhibition persists was determined against thrombin (1.93 nM); format: functional; procedure, shortened: as §2
[28] = molecular target: T3, Neutrophil elastase (Homo sapiens); assay: Time to reach maximum percent inhibition by the compound was determined against human neutrophil elastase (HNE); format: functional
Procedure, shortened: (§5)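 HNE was incubated with excess lactone in 10% final DMSO. Aliquots drawn during 2 h went into MeO-Suc-Ala-Ala-Pro-Val-pNA (150 μM) in 0.1 M phosphate, 0.5 M NaCl, pH 7.4, read at 410 nm. Activity was set relative to a lactone-free control, and the time (min) to peak inhibition was noted.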

[29] = molecular target: T2, Urokinase-type plasminogen activator; assay: Time for which maximum percent inhibition persists was determined against Urokinase-type plasminogen activator e (300 nM); * =no enzyme activity was recovered over 2 h; format: functional
[30] = molecular target: Chymotrypsinogen A (Bos taurus) (UniProt P00766); assay: Time to reach maximum percent inhibition by the compound was determined against alpha-chymotrypsin (17 nM); format: functional
Procedure, shortened: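 α-Chymotrypsin with excess lactone (DMSO, 10% final) was sampled over 2 h into Suc-Ala-Ala-Pro-Phe-pNA (315 μM) in 0.2 M phosphate, pH 7.2. Absorbance at 410 nm gave the remaining activity versus a control without lactone. Minutes to maximal inhibition were taken.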

[31] = molecular target: Tissue-type plasminogen activator (Homo sapiens) (UniProt P00750); assay: Maximum percent inhibition by the compound was determined against Tissue plasminogen activator (19.4 nM); procedure, shortened: as §2
[32] = molecular target: T3, Neutrophil elastase (Homo sapiens); assay: Maximum percent inhibition by the compound was determined against human neutrophil elastase (HNE); procedure, shortened: as §2
[33] = molecular target: Plasminogen (Homo sapiens) (UniProt P00747); assay: Substrate binding constant against plasmin; procedure, shortened: as §1
Serine protease 1 = molecular target: T4, Serine protease 1 (Bos taurus, UniProt P00760); assay: Decylation rate constant against trypsin
T4 sequence (P00760 whole entry): T1 sequence (whole entry)
Procedure, shortened: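 Trypsin incubated 30–45 min with excess lactone (same I0/E0 as incubation assay). Free inhibitor removed by two 1-h centrifugations at 0 °C. Activity recovery followed at room temperature against an inhibitor-free control carried through the same treatment; kd is the slope of ln remaining activity vs time. Substrate Z-Val-Gly-Arg-pNA 155 µM, 0.2 M phosphate pH 7.2, 404 nm.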

[34] = molecular target: Plasminogen (Homo sapiens) (UniProt P00747); assay: Second order rate constant against plasmin; procedure, shortened: as §1
[35] = molecular target: T3, Neutrophil elastase (Homo sapiens); assay: Maximum percent inhibition by the compound was determined against human neutrophil elastase HNE(66 nM); procedure, shortened: as §2
[36] = molecular target: Plasminogen (Homo sapiens) (UniProt P00747); assay: Time for which maximum percent inhibition persists was determined against plasmin(625 nM); * =no enzyme activity was recovered over 2 h; format: functional; procedure, shortened: as §2
[37] = molecular target: T3, Neutrophil elastase (Homo sapiens); assay: Time to reach maximum percent inhibition by the compound was determined against human neutrophil elastase HNE(66 nM); format: functional; procedure, shortened: as §5
[38] = molecular target: Plasminogen (Homo sapiens) (UniProt P00747); assay: Acylation rate constant against plasmin; procedure, shortened: as §1
[39] = molecular target: T2, Urokinase-type plasminogen activator; assay: Decylation rate constant against Urokinase-type plasminogen activator

Chain of Plasminogen (Homo sapiens) (P00747 97-580 limits assumed): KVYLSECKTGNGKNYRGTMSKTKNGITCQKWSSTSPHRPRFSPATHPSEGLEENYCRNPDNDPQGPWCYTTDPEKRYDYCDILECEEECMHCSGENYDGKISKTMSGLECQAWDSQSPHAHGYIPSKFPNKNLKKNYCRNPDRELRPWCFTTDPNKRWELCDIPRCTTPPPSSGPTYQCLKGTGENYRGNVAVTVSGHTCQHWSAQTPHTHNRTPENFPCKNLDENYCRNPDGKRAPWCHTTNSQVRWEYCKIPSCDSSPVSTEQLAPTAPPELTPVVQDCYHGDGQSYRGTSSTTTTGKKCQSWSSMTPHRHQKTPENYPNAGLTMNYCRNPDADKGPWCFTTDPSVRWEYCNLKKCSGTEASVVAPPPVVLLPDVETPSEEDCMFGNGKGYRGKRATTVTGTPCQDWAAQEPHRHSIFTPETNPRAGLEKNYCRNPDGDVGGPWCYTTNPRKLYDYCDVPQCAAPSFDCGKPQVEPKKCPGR
Chain of Plasminogen (Homo sapiens) (P00747 581-810 limits assumed): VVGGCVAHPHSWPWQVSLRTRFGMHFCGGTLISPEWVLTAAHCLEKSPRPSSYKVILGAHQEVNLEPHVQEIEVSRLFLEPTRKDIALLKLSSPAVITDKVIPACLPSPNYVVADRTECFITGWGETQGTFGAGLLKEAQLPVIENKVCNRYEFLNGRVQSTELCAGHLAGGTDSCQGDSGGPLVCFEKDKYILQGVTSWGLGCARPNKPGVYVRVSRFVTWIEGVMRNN
Chain of Tissue-type plasminogen activator (Homo sapiens) (P00750 36-562 limits assumed): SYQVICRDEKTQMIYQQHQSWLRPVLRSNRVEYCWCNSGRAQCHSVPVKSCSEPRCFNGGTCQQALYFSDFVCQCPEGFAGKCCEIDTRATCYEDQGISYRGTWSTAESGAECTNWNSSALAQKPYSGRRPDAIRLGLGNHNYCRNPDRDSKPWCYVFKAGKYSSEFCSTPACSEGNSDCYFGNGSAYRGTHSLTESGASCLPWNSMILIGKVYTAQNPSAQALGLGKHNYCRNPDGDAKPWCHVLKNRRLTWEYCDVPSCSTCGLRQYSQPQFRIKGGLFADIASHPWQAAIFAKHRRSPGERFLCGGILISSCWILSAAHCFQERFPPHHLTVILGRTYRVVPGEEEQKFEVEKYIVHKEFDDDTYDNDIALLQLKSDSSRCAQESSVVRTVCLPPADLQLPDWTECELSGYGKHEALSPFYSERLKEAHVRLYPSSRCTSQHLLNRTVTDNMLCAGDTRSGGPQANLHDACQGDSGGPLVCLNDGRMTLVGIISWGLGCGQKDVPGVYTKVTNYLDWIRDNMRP

SMILES | Ka [1] | TIME [2] | TIME [3] | Ka [5] | inhibition [6] | inhibition [8] | Ratio [9] | Ratio [11] | TIME [12] | Ks [14] | Ratio [15] | Ks [16] | TIME [17] | Ratio [18] | TIME [19] | Ratio [20] | Ratio [21] | TIME [22] | Rate [23] | inhibition [24] | other results
C=C1CCC(c2ccc(NC(=N)N)cc2)C(=O)O1 (centres undefined) | 14 min⁻¹ | 0 h | 0 h | 391 min⁻¹ | 58% | 7% | 86 Io/Eo | 36 Io/Eo | 0 h | 0.23 µM | 16 Io/Eo | 0.33 µM | 0 h | 518 Io/Eo | 0 h | 50 Io/Eo | 118 Io/Eo | 0 h | 1180 ka/Ks | 99% | TIME [4]: 0.75 h; TIME [7]: 0 h; inhibition [10]: 97%; TIME [13]: 0 h; Ratio [25]: 100 Io/Eo; Rate [26]: 62 ka/Ks; TIME [27]: 0 h; TIME [28]: 0.25 h; TIME [29]: No enzyme activity; TIME [30]: 0.75 h; inhibition [31]: 29%; inhibition [32]: 22%
C=C1CC(c2ccc(NC(=N)N)cc2)CC(=O)O1 (centres undefined) | 91 min⁻¹ | 0.75 h | 0.25 h | 0.24 min⁻¹ | 34% | 40% | 86 Io/Eo | 36 Io/Eo | 0.5 h | 9.4 µM | 16 Io/Eo | 0.12 µM | 0.25 h | 518 Io/Eo | 0 h | 50 Io/Eo | 118 Io/Eo | 0.333 h | 2 ka/Ks | 79% | Ks [33]: 63.7 µM; Kd (Serine protease 1): 3.3e-05 s⁻¹; Rate [34]: 1.5 ka/Ks; inhibition [35]: 27%; TIME [36]: No enzyme activity; Ratio [25]: 100 Io/Eo; Rate [26]: 10 ka/Ks; TIME [37]: 0.5 h; Ka [38]: 97 min⁻¹; TIME [30]: 0 h; inhibition [31]: 24%; Kd [39]: 0.00015 s⁻¹
